Assay outcomes (PubChem BioAssay)
An excerpt weighted towards active compounds, which were near 1.8% of everything screened.
Cneo AK release: Cryptococcus neoformans lysis via adenylate kinase release; C. neoformans lysis, adenylate kinase release luminescence, 4 h; normalised: neutral wells 0, clomiphene wells 100; AID 651654; actives 0.2% (n = 360,000); lysis activity, % at 15 µM;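 active = mean lysis activity across replicates of at least 80%, whatever share of replicates individually reach that level; inactive = mean lysis activity below 80%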
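Test system: log-phase Cryptococcus neoformans yeast cells. Input: 5 × 10^6 yeast cells/mL. Medium: fresh YPD growth medium. Doses: single dose. Incubation: static 4 h at 37 °C with compound, 1 h detection. Measured by: luminescent adenylate kinase detection reagent. Read-out: signal increase indicating cell lysis. Benchmarks: Clomiphene.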
rRNA inh HTS: inhibits bacterial ribosomal RNA function over humanized ribosomes | E. coli WT GFP vs humanized-ribosome RFP mutants, fluorescence, 24 h; active compounds read low; DMSO median 0, no signal -100 | GFP signal change (wild-type ribosome), % (test concentration not listed) | actives 1.6% (n = 350,000);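 active = significant combined selectivity score with lowered wild-type GFP, culture density cut under 30%, mutant RFP and density less affected; inactive = any of these conditions unmet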
MT1-MMP act inh: blocks activation of human MT1-MMP; HT1080 RFP-PRO-GFP cells, GFP/RFP ratio fluorescence, overnight; percent of plate control window, DMSO zero; GFP/RFP ratio change, % at 20 µM; P50281; actives 0.061% (n = 360,000);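 active = GFP/RFP ratio change of at least 30% with cell ATP level not reduced by more than half and red fluorescence within 50% of control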
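Assay system: HT1080 RFP-PRO-GFP cells. Benchmarks: DMSO vehicle wells and RFP-L50D-GFP reporter cell wells. Times: overnight cell settling, then overnight compound exposure, 37 °C, 5% CO2. Compound: 20 µM single dose, 1% DMSO. Read-out basis: GFP/RFP fluorescence ratio.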
iPSC survival up: increases survival of single human iPS cells | survival enhancement, % at 20 µM | hiPSC single-cell survival, ATPlite luminescence; 100% = ROCK inhibitor wells, 0% = DMSO | actives 0.044% (n = 360,000); in the data active = survival enhancement above about 18%;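 note: cells exposed to compounds for 16 hours before the ATP read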
SKN-1 block: C. elegans SKN-1 inhibition; C. elegans VP596 Pgst-4::GFP/RFP ratio, acrylamide-induced, 24 h; inhibition, % at 21.8 µM; actives 0.49% (n = 360,000); AID 624304;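 active = interference check ratio from 0.5 to 1.5 plus GFP to RFP signal ratio inhibition reaching or exceeding a fixed threshold, cut at about 30% in these data, passing the limit was not always enough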
DAGLB inhibitor: blocks human DAGLB lipase activity | HEK293T DAGLB membrane lysate, EnzChek fluorogenic substrate | Q8NCG7 | inhibition, % at 5.17 µM | AID 504411 | actives 0.059% (n = 340,000); in the data active = inhibition above about 34%;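 note: 0% = enzyme with vehicle and 100% = wells lacking enzyme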
Target sequence (Q8NCG7 whole entry, looked up): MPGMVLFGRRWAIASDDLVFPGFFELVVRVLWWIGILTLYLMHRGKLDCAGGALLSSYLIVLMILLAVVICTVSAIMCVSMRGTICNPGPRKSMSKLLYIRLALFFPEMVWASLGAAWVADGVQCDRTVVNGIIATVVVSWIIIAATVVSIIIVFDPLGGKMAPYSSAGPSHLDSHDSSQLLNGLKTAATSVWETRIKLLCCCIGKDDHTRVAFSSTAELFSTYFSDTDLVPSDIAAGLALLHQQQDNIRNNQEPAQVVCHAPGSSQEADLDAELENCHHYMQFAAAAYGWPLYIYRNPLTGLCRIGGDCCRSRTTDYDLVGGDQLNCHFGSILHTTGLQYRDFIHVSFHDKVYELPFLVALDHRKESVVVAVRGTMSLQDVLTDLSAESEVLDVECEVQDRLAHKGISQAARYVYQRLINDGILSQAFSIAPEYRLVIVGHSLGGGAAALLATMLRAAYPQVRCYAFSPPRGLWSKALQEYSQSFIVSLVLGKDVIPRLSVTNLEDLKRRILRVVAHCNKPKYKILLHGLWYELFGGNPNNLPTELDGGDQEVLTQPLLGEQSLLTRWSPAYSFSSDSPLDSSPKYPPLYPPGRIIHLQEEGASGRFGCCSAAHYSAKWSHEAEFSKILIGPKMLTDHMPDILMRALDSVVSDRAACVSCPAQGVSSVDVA
* = called active by the depositor.

What do the screens show for `C[C@H]1CN(C)C(=O)c2cc([N+](=O)[O-])ccc2O[C@H]1CN(C)C(=O)OC(C)(C)C`?
rRNA inh HTS: -3.0

How did C[C@@H]1CN([C@H](C)CO)C(=O)c2cc(C#CC3CC3)cnc2O[C@@H]1CN(C)C(=O)c1ccccc1 do in these assays?
Cneo AK release: 10.7; rRNA inh HTS: 0.3

How did COC(=O)c1c(C)nc(C)c(C(=O)OC)c1-c1ccsc1 do in these assays?
Cneo AK release: -1.5; rRNA inh HTS: -40.0*; MT1-MMP act inh: -3.0; iPSC survival up: -0.6; SKN-1 block: -3.3

How did COc1ccccc1NC(=O)N[C@@H]1CC[C@H](CCNS(=O)(=O)c2ccc(C)cc2)O[C@H]1CO do in these assays?
rRNA inh HTS: 2.8

Results for O=[N+]([O-])c1ccc2nc(-c3ccc(Cl)cc3)n(OCc3ccccc3)c2c1 ?
Cneo AK release: -1.3; MT1-MMP act inh: 3.0; iPSC survival up: -4.7; SKN-1 block: 40.8*; DAGLB inhibitor: -0.6

What do the screens show for `Cc1cc2nn(-c3ccc(F)cc3)nc2cc1N`?
Cneo AK release: -2.3; rRNA inh HTS: 10.5; MT1-MMP act inh: -3.1; iPSC survival up: -0.5; SKN-1 block: 39.4*; DAGLB inhibitor: 3.8

How did CCN(CC)S(=O)(=O)c1ccc(NC(=O)C2CCCN(C(=O)c3ccc(Cl)cc3)C2)cc1 (stereo not drawn) do in these assays?
Cneo AK release: -0.8; rRNA inh HTS: -22.7*; MT1-MMP act inh: 6.6; iPSC survival up: -0.5; SKN-1 block: 4.8; DAGLB inhibitor: -3.2

Results for COc1ccccc1CNC(=O)C1CCC(CNS(=O)(=O)c2cccs2)CC1 (stereo not drawn) ?
Cneo AK release: 2.0; rRNA inh HTS: -2.0; MT1-MMP act inh: -2.2; iPSC survival up: 0.3; SKN-1 block: 13.0; DAGLB inhibitor: 2.2

Results for O=C(COc1cccc(NC(=O)c2cccs2)c1)c1ccc(F)cc1 ?
rRNA inh HTS: -16.2; MT1-MMP act inh: 0.1; iPSC survival up: 1.0; SKN-1 block: 7.4; DAGLB inhibitor: 1.1

How did CC(C)N(CCc1ccncc1)C(=S)Nc1cccc(Cl)c1 do in these assays?
rRNA inh HTS: -17.2*; MT1-MMP act inh: -1.5; iPSC survival up: 1.1; SKN-1 block: -11.2; DAGLB inhibitor: -0.7

What do the screens show for `O=C(N/N=C/c1ccc([N+](=O)[O-])o1)C(=O)Nc1ccc(C(=O)O)cc1`?
Cneo AK release: -3.0; rRNA inh HTS: 3.5; MT1-MMP act inh: -2.1; iPSC survival up: -0.1; SKN-1 block: -2.6; DAGLB inhibitor: 1.1

Results for O=C(C1CCCCC1)N1CCN(S(=O)(=O)c2ccc(Cl)cc2)CC1 ?
Cneo AK release: -2.1; MT1-MMP act inh: -0.7; iPSC survival up: -0.4; SKN-1 block: 36.9*; DAGLB inhibitor: -1.2

Results for CCN(c1ccccc1)S(=O)(=O)c1ccc(OC)c(OC)c1 ?
rRNA inh HTS: -17.9*; MT1-MMP act inh: -5.5; iPSC survival up: -0.7; SKN-1 block: -4.0; DAGLB inhibitor: -6.8

Results for CN1c2ccc(-c3ccccc3)cc2[C@H]2[C@H](CCN2C(=O)NC2CCCCC2)[C@@H]1CO ?
rRNA inh HTS: -40.9

Results for COCC#Cc1ccc2c(c1)O[C@H](CN(C)C)[C@H](C)CN([C@H](C)CO)S2(=O)=O ?
Cneo AK release: 2.9; rRNA inh HTS: 1.3

How did CC(C)NC(=O)N1Cc2cc(C(=O)NC3CCC3)nc(-c3cccc(-c4cccnc4)c3)c2[C@H]1CCO do in these assays?
rRNA inh HTS: -5.4

How did Brc1ccc(Nc2nc(-c3cccnc3)cs2)cc1 do in these assays?
rRNA inh HTS: -24.0*; MT1-MMP act inh: -6.6; iPSC survival up: -0.5; SKN-1 block: 16.1; DAGLB inhibitor: -2.5

What do the screens show for `O=C(O)c1ccc(N/N=C/c2ccc(-c3cccc(Cl)c3)o2)cc1`?
Cneo AK release: -3.3; rRNA inh HTS: -39.0*; MT1-MMP act inh: -2.6; iPSC survival up: -0.4; SKN-1 block: 14.8; DAGLB inhibitor: 4.5

What do the screens show for `Cc1ccc(C(=O)n2nnc3ccccc32)cc1[N+](=O)[O-]`?
Cneo AK release: 91.4*; MT1-MMP act inh: -1.6; iPSC survival up: -0.7; SKN-1 block: 2.6; DAGLB inhibitor: 1.8

How did C[C@@H]1CN([C@@H](C)CO)S(=O)(=O)c2ccc(C#CCC3CCCC3)cc2O[C@H]1CN(C)Cc1cccc(C(=O)O)c1 do in these assays?
Cneo AK release: 4.9

Results for C[C@@H]1CN([C@@H](C)CO)S(=O)(=O)c2ccc(C#CC3CC3)cc2O[C@H]1CN(C)CC1CCOCC1 ?
Cneo AK release: 87.2*; rRNA inh HTS: -12.3

Results for O=C(c1ccco1)n1nc(NCc2ccccc2)nc1NCc1ccccc1 ?
Cneo AK release: -2.6; MT1-MMP act inh: 4.0; iPSC survival up: -1.6; SKN-1 block: 30.9; DAGLB inhibitor: -3.4

Results for CN(N=Cc1ccc([N+](=O)[O-])cc1)c1ccccn1 ?
Cneo AK release: 0.6; rRNA inh HTS: 12.4; MT1-MMP act inh: -2.3; iPSC survival up: -0.6; SKN-1 block: 47.7*; DAGLB inhibitor: -1.6

How did CC(=O)N(C)C[C@H]1Oc2ccc(N)cc2C(=O)N(C)C[C@H]1C do in these assays?
rRNA inh HTS: 2.8

What do the screens show for `NNC(=O)c1ccc(COc2ccc3c(c2)CCC3)cc1`?
rRNA inh HTS: -26.4*; MT1-MMP act inh: 3.5; iPSC survival up: -0.6; SKN-1 block: -1.8; DAGLB inhibitor: -11.6

Results for C[C@H]1CN([C@@H](C)CO)C(=O)c2cc(NC(=O)Nc3cccc4ccccc34)ccc2O[C@@H]1CN(C)C(=O)Nc1ccc(C(F)(F)F)cc1 ?
Cneo AK release: 89.9*; rRNA inh HTS: -4.1

Results for C/C=C/c1ccc2c(c1)O[C@H](CN(C)Cc1cccc(F)c1)[C@H](C)CN([C@@H](C)CO)S2(=O)=O ?
Cneo AK release: -11.1; rRNA inh HTS: -30.6

How did Cc1nc2ccc(Br)cc2c(=O)n1Cc1cccs1 do in these assays?
rRNA inh HTS: -31.8*; MT1-MMP act inh: 3.2; iPSC survival up: -0.5; SKN-1 block: 10.8; DAGLB inhibitor: -3.6

Results for Cc1cc(N2C(=O)C(O)=C(C(=O)c3ccco3)C2c2cccc(Cl)c2)no1 (stereo not drawn) ?
Cneo AK release: -0.3; rRNA inh HTS: -31.9*; MT1-MMP act inh: -3.3; iPSC survival up: -0.4; SKN-1 block: -7.0; DAGLB inhibitor: 6.3
